For six compounds, IC50 and Activity results are on record in ChEMBL document CHEMBL1157070, “Polyhydroxysteroidal glycosides from the starfish Anthenea chinensis” (J Nat Prod, 2010).

One assay has as its system Bel-7402. The assay is described as follows: Cytotoxicity against human Bel7402 cells after 72 hrs by SRB assay. The class given is functional, cell-based. To be noted: Bel-7402, 72 h. The procedure, abridged:
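Human hepatoma BEL-7402 cells, sulforhodamine B protein stain per a reported method. Dose-response curves plotted; IC50 taken as the concentration giving 50% lower absorption than control cells. Means of three independent experiments, each concentration in triplicate wells. 10-Hydroxycamptothecine as positive control.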

A short description of assay [1]: Cytotoxicity against human U87MG cells after 72 hrs by MTT assay. The class given is functional, cell-based, U-87MG ATCC. To be noted: U-87 MG. The method, boiled down: (§1)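 MTT colorimetric read-out per a previously described method. K-562 (human leukemia) used 10-hydroxycamptothecine as positive control, U87MG (human spongioblastoma) used nimustine. IC50 read from dose-response curves as the concentration causing 50% reduction in absorption versus control cells. Mean of three independent experiments, triplicate wells per concentration.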

For the next assay, the system named is K562. As to the kind of experiment: Cytotoxicity against human K562 cells after 72 hrs by MTT assay. The format is functional, cell-based. To be noted: K562, 72 h. The procedure, abridged: as §1
The target in the next assay is Tubulin (Sus scrofa) (UniProt P02554+P02550). The assay is described as follows: Induction of pig brain tubulin polymerization at 10 ug/ml.
Tubulin (Sus scrofa), sequence (P02550 whole entry, looked up): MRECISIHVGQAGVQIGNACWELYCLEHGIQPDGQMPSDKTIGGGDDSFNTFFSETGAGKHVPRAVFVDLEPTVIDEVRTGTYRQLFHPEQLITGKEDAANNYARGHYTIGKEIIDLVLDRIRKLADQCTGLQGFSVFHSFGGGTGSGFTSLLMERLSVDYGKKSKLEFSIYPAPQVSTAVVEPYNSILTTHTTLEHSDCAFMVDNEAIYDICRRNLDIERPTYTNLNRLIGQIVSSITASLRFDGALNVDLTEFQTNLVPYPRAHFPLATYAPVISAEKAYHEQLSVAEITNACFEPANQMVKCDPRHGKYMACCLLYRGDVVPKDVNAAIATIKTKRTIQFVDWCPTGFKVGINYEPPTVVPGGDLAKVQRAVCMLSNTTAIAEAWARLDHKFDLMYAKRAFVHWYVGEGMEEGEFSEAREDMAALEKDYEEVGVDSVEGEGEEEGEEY
Tubulin (Sus scrofa), sequence (P02554 whole entry, looked up): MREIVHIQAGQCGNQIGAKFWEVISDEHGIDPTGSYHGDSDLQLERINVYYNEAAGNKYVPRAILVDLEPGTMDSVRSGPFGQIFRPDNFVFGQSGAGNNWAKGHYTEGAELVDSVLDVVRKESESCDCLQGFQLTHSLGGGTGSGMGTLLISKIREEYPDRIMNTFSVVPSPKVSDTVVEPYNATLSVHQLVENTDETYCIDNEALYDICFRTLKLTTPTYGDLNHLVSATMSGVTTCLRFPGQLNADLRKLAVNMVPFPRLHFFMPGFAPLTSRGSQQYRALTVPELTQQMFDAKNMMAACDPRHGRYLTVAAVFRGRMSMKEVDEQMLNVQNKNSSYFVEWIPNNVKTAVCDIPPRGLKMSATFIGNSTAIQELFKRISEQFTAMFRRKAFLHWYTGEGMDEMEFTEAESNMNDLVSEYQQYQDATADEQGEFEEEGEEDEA

Activity calls are given as the source filed them. The rule behind the calls is not given here. Some results are limits rather than exact numbers.

Consider `CCC(CC[C@@H](C)[C@H]1[C@H](O[C@@H]2O[C@@H]([C@@H](O)COC)[C@H](O[C@@H]3O[C@@H]([C@@H](O)COC)[C@H](O)[C@H]3O)[C@H]2O)CC2=C3[C@@H](O)[C@@H](O)[C@H]4C[C@H](O)CC[C@]4(C)[C@H]3CC[C@@]21C)C(C)C` (mixture of isomers), for which the figures for the IC50 (in the assay with Bel-7402; in assay [1]; in the assay with K562) were 4.9 µM, > 24.5 µM and 2.8 µM, respectively. Further, on Tubulin (Sus scrofa), the result was inactive.
For `CCC(CC[C@@H](C)[C@H]1[C@H](O[C@@H]2O[C@@H]([C@@H](O)COC)[C@H](O)[C@H]2O)CC2=C3[C@@H](O[C@@H]4O[C@@H]([C@@H](O)COC)[C@H](O)[C@H]4O)[C@@H](O)[C@H]4C[C@H](O)CC[C@]4(C)[C@H]3CC[C@@]21C)C(C)C` (mixture of isomers), the IC50 in the assay with Bel-7402 turned out to be 2.7 µM; in assay [1], 3.6 µM; in the assay on K562, 0.6 µM.
For the compound `COC[C@H](O)[C@@H]1O[C@@H](O[C@@H]2[C@@H](O)[C@H](O[C@@H]3CC4=C5[C@@H](O)[C@@H](O)[C@H]6C[C@H](O)CC[C@]6(C)[C@H]5CC[C@]4(C)[C@H]3[C@H](C)CCCC(C)C)O[C@H]2[C@@H](O)COC)[C@H](O)[C@H]1O` [ANTHENOSIDE E], the IC50 with Bel-7402 was 8.3 µM; in assay [1], > 25.4 µM; in the assay with K562, 6.1 µM. For the same compound, the result on Tubulin (Sus scrofa) was inactive.
In the case of `C=C(CC[C@@H](C)[C@H]1[C@H](O[C@@H]2O[C@@H]([C@@H](O)COC)[C@H](O[C@@H]3O[C@@H]([C@@H](O)COC)[C@H](O)[C@H]3O)[C@H]2O)CC2=C3[C@@H](O)[C@@H](O)[C@H]4C[C@H](O)CC[C@]4(C)[C@H]3CC[C@@]21C)C(C)C` [ANTHENOSIDE G], the IC50 is 5.5 µM in the assay with Bel-7402, > 25.1 µM in assay [1] and 4.6 µM in the assay with K562. The result at Tubulin (Sus scrofa) was inactive.
Regarding `CC[C@@]1(O)C(=O)OCc2c1cc1n(c2=O)Cc2cc3cc(O)ccc3nc2-1` [HYDROXYCAMPTOTHECIN], the 50% inhibitory concentration (IC50) in the assay with Bel-7402 turned out to be 0.36 µM; in the assay with K562 it was 0.16 µM.
As to `Cc1ncc(CNC(=O)N(CCCl)N=O)c(N)n1` [NIMUSTINE], it took 0.84 µM to reach half-maximal inhibition in assay [1] (IC50).
